Results from ChEMBL document CHEMBL1932925, “Synthesis, biological evaluation, and molecular docking studies of cinnamic acyl 1,3,4-thiadiazole amide derivatives as novel antitubulin agents” (Bioorg Med Chem, 2012).
Converted amounts (≈) assume the structure as drawn.

Experiments:
[1] = Inhibition of bovine brain tubulin polymerization preincubated for 10 mins measured after 20 mins; design: species or system Bos taurus
Method in brief: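 Tubulin purified from bovine brain, used at 10 µM in glutamate buffer and preincubated with varying compound concentrations at 30 °C, then cooled to 0 °C. GTP added and mixtures warmed to 30 °C in a recording spectrophotometer, with assembly followed turbidimetrically.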

[2] = tested on: A549; test: Antiproliferative activity against human A549 cells after 48 hrs by MTT assay; assay type: functional, cell-based; conditions: A549, 48 h
Method in brief: (§1)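 Cells diluted to 2×10^4 cells mL⁻¹ in complete medium, plated and held 24 h at 37 °C, 5% CO₂ before dosing at pre-set concentrations. After 48 h exposure, MTT (2.5 mg mL⁻¹ in PBS) added for 4 h, then SDS–isobutyl alcohol–HCl extraction solution overnight at 37 °C. Absorbance read at 570 nm. Three replicate wells per concentration, each assay run at least three times.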

[3] = tested on: MCF7; test: Antiproliferative activity against human MCF7 cells after 48 hrs by MTT assay; assay type: functional, cell-based; conditions: MCF7, 48 h; method in brief: as §1
[4] = tested on: MCF7; test: Induction of cell cycle arrest in human MCF7 cells assessed as accumulation at S phase at 5 ug/ml after 24 hrs by flow cytometric analysis (reference value: 12%); assay type: functional
[5] = tested on: MCF7; test: Induction of cell cycle arrest in human MCF7 cells assessed as accumulation at G2/M phase at 5 ug/ml after 24 hrs by flow cytometric analysis (reference value: 18%); assay type: functional
[6] = tested on: MCF7; test: Induction of cell cycle arrest in human MCF7 cells assessed as accumulation at G0/G1 phase at 5 ug/ml after 24 hrs by flow cytometric analysis (reference value: 66%); assay type: functional

Compound	IC50 [1]	IC50 [2]	IC50 [3]	Activity [4]	Activity [5]	Activity [6]
O=C(/C=C/c1ccc(F)cc1)Nc1nnc(-c2ccccc2)s1	5.87 µg/mL (≈ 18 µM)	1.82 µg/mL (≈ 5.59 µM)	1.45 µg/mL (≈ 4.46 µM)	–	–	–
COc1ccc(/C=C/C(=O)Nc2nnc(-c3ccc(C)cc3)s2)cc1	2.64 µg/mL (≈ 7.51 µM)	0.66 µg/mL (≈ 1.88 µM)	0.35 µg/mL (≈ 0.996 µM)	–	–	–
COc1ccc(/C=C/C(=O)Nc2nnc(-c3ccccc3)s2)cc1	3.02 µg/mL (≈ 8.95 µM)	0.76 µg/mL (≈ 2.25 µM)	0.83 µg/mL (≈ 2.46 µM)	–	–	–
O=C(/C=C/c1ccccc1)Nc1nnc(-c2ccc(Cl)cc2)s1	6.56 µg/mL (≈ 19.2 µM)	2.02 µg/mL (≈ 5.91 µM)	1.42 µg/mL (≈ 4.15 µM)	–	–	–
COc1ccc(-c2nnc(NC(=O)/C=C/c3ccccc3)s2)cc1	3.08 µg/mL (≈ 9.13 µM)	0.68 µg/mL (≈ 2.02 µM)	0.78 µg/mL (≈ 2.31 µM)	–	–	–
Cc1ccc(/C=C/C(=O)Nc2nnc(-c3ccccc3)s2)cc1	4.49 µg/mL (≈ 14 µM)	1.58 µg/mL (≈ 4.92 µM)	1.23 µg/mL (≈ 3.83 µM)	–	–	–
Cc1ccc(-c2nnc(NC(=O)/C=C/c3ccccc3)s2)cc1	4.83 µg/mL (≈ 15 µM)	1.38 µg/mL (≈ 4.29 µM)	1.19 µg/mL (≈ 3.7 µM)	–	–	–
COc1ccc(/C=C/C(=O)Nc2nnc(-c3ccc(OC)cc3)s2)cc1	1.16 µg/mL (≈ 3.16 µM)	0.52 µg/mL (≈ 1.42 µM)	0.28 µg/mL (≈ 0.762 µM)	2%	68%	2%
COc1ccc(-c2nnc(NC(=O)/C=C/c3ccc(C)cc3)s2)cc1	2.56 µg/mL (≈ 7.28 µM)	0.58 µg/mL (≈ 1.65 µM)	0.31 µg/mL (≈ 0.882 µM)	–	–	–
O=C(/C=C/c1ccccc1)Nc1nnc(-c2ccccc2)s1	5.68 µg/mL (≈ 18.5 µM)	1.75 µg/mL (≈ 5.69 µM)	1.47 µg/mL (≈ 4.78 µM)	–	–	–
COc1ccc(/C=C/C(=O)Nc2nnc(-c3ccc(Cl)cc3)s2)cc1	5.68 µg/mL (≈ 15.3 µM)	1.38 µg/mL (≈ 3.71 µM)	0.91 µg/mL (≈ 2.45 µM)	–	–	–
COc1cc2c(c(OC)c1OC)-c1ccc(OC)c(=O)cc1[C@@H](NC(C)=O)CC2 [COLCHICINE]	–	0.75 µg/mL (≈ 1.88 µM)	0.53 µg/mL (≈ 1.33 µM)	3%	79%	2%
COc1ccc(/C=C\c2cc(OC)c(OC)c(OC)c2)cc1O [COMBRETASTATIN A4]	0.81 µg/mL (≈ 2.56 µM)	0.55 µg/mL (≈ 1.74 µM)	0.41 µg/mL (≈ 1.3 µM)	–	–	–

More lines, main results first:

IC50 [1]	IC50 [2]	IC50 [3]	Compound	Activity [4]	Activity [5]	Activity [6]
4.15 µg/mL (≈ 12.4 µM)	1.08 µg/mL (≈ 3.22 µM)	0.61 µg/mL (≈ 1.82 µM)	Cc1ccc(/C=C/C(=O)Nc2nnc(-c3ccc(C)cc3)s2)cc1	–	–	–
4.79 µg/mL (≈ 13.5 µM)	1.25 µg/mL (≈ 3.51 µM)	1.44 µg/mL (≈ 4.05 µM)	Cc1ccc(/C=C/C(=O)Nc2nnc(-c3ccc(Cl)cc3)s2)cc1	–	–	–
8.66 µg/mL (≈ 21.4 µM)	2.83 µg/mL (≈ 7 µM)	1.49 µg/mL (≈ 3.69 µM)	O=C(/C=C/c1ccc(F)cc1)Nc1nnc(-c2ccc(Br)cc2)s1	–	–	–
7.08 µg/mL (≈ 19.7 µM)	2.06 µg/mL (≈ 5.73 µM)	1.58 µg/mL (≈ 4.39 µM)	O=C(/C=C/c1ccc(F)cc1)Nc1nnc(-c2ccc(Cl)cc2)s1	–	–	–
7.05 µg/mL (≈ 18.3 µM)	2.18 µg/mL (≈ 5.64 µM)	1.5 µg/mL (≈ 3.88 µM)	O=C(/C=C/c1ccccc1)Nc1nnc(-c2ccc(Br)cc2)s1	–	–	–
5.16 µg/mL (≈ 13.3 µM)	1.61 µg/mL (≈ 4.13 µM)	1.1 µg/mL (≈ 2.82 µM)	Cc1ccc(-c2nnc(NC(=O)/C=C/c3ccc(C(F)(F)F)cc3)s2)cc1	–	–	–
5.08 µg/mL (≈ 15 µM)	1.23 µg/mL (≈ 3.62 µM)	1.27 µg/mL (≈ 3.74 µM)	Cc1ccc(-c2nnc(NC(=O)/C=C/c3ccc(F)cc3)s2)cc1	–	–	–
5.52 µg/mL (≈ 14.7 µM)	1.78 µg/mL (≈ 4.74 µM)	1.52 µg/mL (≈ 4.05 µM)	O=C(/C=C/c1ccc(C(F)(F)F)cc1)Nc1nnc(-c2ccccc2)s1	–	–	–
4.11 µg/mL (≈ 9.87 µM)	1.04 µg/mL (≈ 2.5 µM)	1.13 µg/mL (≈ 2.71 µM)	COc1ccc(/C=C/C(=O)Nc2nnc(-c3ccc(Br)cc3)s2)cc1	–	–	–
5.02 µg/mL (≈ 12.5 µM)	1.51 µg/mL (≈ 3.77 µM)	1.32 µg/mL (≈ 3.3 µM)	Cc1ccc(/C=C/C(=O)Nc2nnc(-c3ccc(Br)cc3)s2)cc1	–	–	–
3.05 µg/mL (≈ 8.58 µM)	0.75 µg/mL (≈ 2.11 µM)	0.85 µg/mL (≈ 2.39 µM)	COc1ccc(-c2nnc(NC(=O)/C=C/c3ccc(F)cc3)s2)cc1	–	–	–
3.17 µg/mL (≈ 7.82 µM)	0.69 µg/mL (≈ 1.7 µM)	0.79 µg/mL (≈ 1.95 µM)	COc1ccc(-c2nnc(NC(=O)/C=C/c3ccc(C(F)(F)F)cc3)s2)cc1	–	–	–
10.6 µg/mL (≈ 23.3 µM)	4.68 µg/mL (≈ 10.3 µM)	1.58 µg/mL (≈ 3.48 µM)	O=C(/C=C/c1ccc(C(F)(F)F)cc1)Nc1nnc(-c2ccc(Br)cc2)s1	–	–	–
7.83 µg/mL (≈ 19.1 µM)	3.09 µg/mL (≈ 7.54 µM)	1.65 µg/mL (≈ 4.03 µM)	O=C(/C=C/c1ccc(C(F)(F)F)cc1)Nc1nnc(-c2ccc(Cl)cc2)s1	–	–	–
